What all share (assay type): ADME, organism-based
Data set [1] is described as follows: Oral bioavailability in rat at 2 mg/kg. Particulars: in vivo. The essentials:
(§1)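 Rats were dosed both intravenously and orally, at 1.1 or 1.2 mg/kg iv and 2.0 or 2.3 mg/kg po. Plasma parameters were derived from these dosings. Values are means of three experiments with standard deviation.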

Data set [2] is described as follows: AUC (0 to t) in rat at 2 mg/kg, po. Further details: dose 2 mg/kg, route oral. Particulars: plasma. The essentials:
as §1

Data set [3] in a line: Half life in rat at 2 mg/kg, po. Further details: dose 2 mg/kg, route oral. The note with it: in vivo. The essentials: as §1
A short description of data set [4]: Cmax in rat at 2 mg/kg, po. Further details: dose 2 mg/kg, route oral. The note with it: in vivo. In outline: as §1

In data set [1], `CC(C)CC(c1nnnn1C)N(CC(C)C)c1ccc(C#N)c(Cl)c1` (centres undefined) returned a bioavailability of 100%. Moreover, the AUC(0-t) in data set [2] is 572 ng·h/mL. For the same molecule, the half-life in data set [3] was 8.9 h. The molecule also yielded a Cmax in data set [4] of 146 ng/mL.

The values are drawn from ChEMBL document CHEMBL1151890, “Synthesis and SAR of amino acid-derived heterocyclic progesterone receptor full and partial agonists” (Bioorg Med Chem Lett, 2009).
